Experimental data: ChEMBL document CHEMBL1938387 (J Med Chem, 2011)
Activity calls are given as the source filed them. No cut-off for these calls is given here.

Legend:
Bos taurus [1] = species: Bos taurus; test: Inhibition of bovine brain tubulin polymerization at 5 uM measured every 30 sec for 30 mins by turbidimetric assay
Bos taurus [2] = species: Bos taurus; test: Displacement of [3H]cholchicine from bovine brain tubulin at 1 uM after 2 hrs by scintillation counting
KB = test: Growth inhibition of human KB cells after 72 hrs by methylene blue assay; type: functional, cell-based
In short: (§1)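 HT29, KB and MKN45 cells grown in DMEM, MEM or RPMI 1640 with 10% FBS at 37 °C in 5% CO2. Seeded at 8000−20000 cells/mL/well and allowed to adhere overnight. Exposed to various drug concentrations for 72 h, then methylene blue stain extracted with 1% N-lauroylsarcosine and A595 read. IC50 taken relative to untreated cells; means and standard errors, ≥3 independent experiments in duplicate.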

[3] = (§2) Inhibition of bovine brain tubulin polymerization measured every 30 sec for 30 mins by turbidimetric assay; parameters: species or system Bos taurus
Bos taurus [4] = species: Bos taurus; test: as §2
MKN-45 = test: Growth inhibition of human MKN45 cells after 72 hrs by methylene blue assay; type: functional, cell-based; settings: MKN-45, 72 h; in short: as §1
Bos taurus [5] = species: Bos taurus; test: Displacement of [3H]cholchicine from bovine brain tubulin at 5 uM after 2 hrs by scintillation counting
[6] = Growth inhibition of human KB-VIN10 cells after 72 hrs by methylene blue assay; type: functional, cell-based; settings: KB-VIN10, 72 h
In short: (§3)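 Resistant KB sublines were maintained in extra drug: KB-Vin10 in 10 nM vincristine, KB-S15 in 50 nM paclitaxel, KB-7D in 7 μM VP16. Cells were kept drug-free for 3 days before harvest. Seeded at 8000−20000 cells/mL/well and exposed 72 h. Read by methylene blue, A595 after N-lauroylsarcosine extraction. Means and standard errors of ≥3 experiments in duplicate.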

Bos taurus [7] = species: Bos taurus; test: Displacement of [3H]cholchicine from bovine brain tubulin after 2 hrs by scintillation counting
In short: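 Scintillation proximity assay: 0.08 μM [3H]colchicine plus test compound and 0.5 μg biotin-labeled tubulin in 80 mM PIPES pH 6.8, 1 mM EGTA, 10% glycerol, 1 mM MgCl2, 1 mM GTP, 2 h at 37 °C. Streptavidin SPA beads (80 μg) then added and counts read directly by scintillation counter.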

[8] = Growth inhibition of human KB-S15 cells after 72 hrs by methylene blue assay; type: functional, cell-based; settings: KB-S15, 72 h; in short: as §3
[9] = Growth inhibition of human KB-7d cells after 72 hrs by methylene blue assay; type: functional, cell-based; settings: KB7D; in short: as §3
HT-29 = test: Growth inhibition of human HT-29 cells after 72 hrs by methylene blue assay; type: functional, cell-based; settings: HT-29, 72 h; in short: as §1
HUVEC [10] = test: Cytotoxicity against HUVEC assessed as reduction in cell viability at 15 to 120 uM; type: cell-based; settings: human
HUVEC [11] = test: Antiangiogenic activity in HUVEC assessed as inhibition of capillary tube formation after 4 hrs by Matrigel matrix assay; type: functional, cell-based; settings: Homo sapiens
In short: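 HUVECs seeded at 2 × 10^4 cells/well on Matrigel in M199 with 20% FBS and 20 ng/mL VEGF. Capillaries formed over 4 h before test compound or DMSO vehicle was added. Imaged at addition and 4 h later. Capillary tube networks counted manually under a microscope at 100×, expressed relative to vehicle control. Mean ± SD of three separate experiments.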

Row | IC50 (KB) | IC50 (MKN-45) | IC50 (HT-29) | Compound | IC50 [6] | IC50 [8] | IC50 [9] | also measured
1 | 18 nM | 4 nM | 16 nM | COc1cc(S(=O)(=O)c2ccc3c(N)c(OC)ccc3n2)cc(OC)c1OC | 2.8 nM | 2.5 nM | 2.4 nM | inhibition (Bos taurus [1]): Active; inhibition (Bos taurus [2]): 65%; IC50 [3]: 2000 nM; inhibition (Bos taurus [4]): Dose-dependent effect; inhibition (Bos taurus [5]): 85%; inhibition (Bos taurus [7]): Dose-dependent effect
2 | > 5000 nM | > 5000 nM | > 5000 nM | COc1cc(-c2ccc3c(N)c(OC)ccc3n2)cc(OC)c1OC | – | – | – | –
3 | 31 nM | 61 nM | 139 nM | COc1cc(Oc2ccc3c(N)c(OC)ccc3n2)cc(OC)c1OC | 78.8 nM | 42.9 nM | 76.2 nM | inhibition (Bos taurus [2]): 44%; IC50 [3]: 5800 nM; inhibition (Bos taurus [5]): 60%
4 | 451 nM | 819 nM | 1090 nM | COc1cc(C(=O)c2ccc3c(I)c(OC)ccc3n2)cc(OC)c1OC | – | – | – | –
5 | – | – | – | CC[C@]1(O)C[C@H]2CN(CCc3c([nH]c4ccccc34)[C@@](C(=O)OC)(c3cc4c(cc3OC)N(C=O)[C@H]3[C@@](O)(C(=O)OC)[C@H](OC(C)=O)[C@]5(CC)C=CCN6CC[C@]43[C@@H]65)C2)C1 [VINCRISTINE] | 90.1 nM | 17.6 nM | 1.2 nM | –
6 | – | – | – | COc1cc([C@@H]2c3cc4c(cc3[C@@H](O[C@@H]3O[C@@H]5CO[C@@H](C)O[C@H]5[C@H](O)[C@H]3O)[C@H]3COC(=O)[C@H]23)OCO4)cc(OC)c1O [ETOPOSIDE] | 23000 nM | 3500 nM | 54000 nM | –
7 | – | – | – | CC(=O)O[C@H]1C(=O)[C@@]2(C)[C@H]([C@H](OC(=O)c3ccccc3)[C@]3(O)C[C@H](OC(=O)[C@H](O)[C@@H](NC(=O)c4ccccc4)c4ccccc4)C(C)=C1C3(C)C)[C@]1(OC(C)=O)CO[C@@H]1C[C@@H]2O [PACLITAXEL] | 16500 nM | 273 nM | 7.9 nM | –
8 | > 5000 nM | > 5000 nM | > 5000 nM | COc1cc(Nc2ccc3c(N)c(OC)ccc3n2)cc(OC)c1OC | – | – | – | –
9 | 45 nM | 60 nM | 51 nM | COc1cc(C(=O)c2ccc3c(Cl)c(OC)ccc3n2)cc(OC)c1OC | – | – | – | –
10 | 59 nM | 28 nM | 40 nM | COc1cc(Sc2ccc3c(N)c(OC)ccc3n2)cc(OC)c1OC | – | – | – | –
11 | 108 nM | 167 nM | 195 nM | COc1cc(C(=O)c2ccc3c(Br)c(OC)ccc3n2)cc(OC)c1OC | – | – | – | –
12 | 2.8 nM | 4.5 nM | 3.1 nM | COc1cc(C(=O)c2ccc3c(O)c(OC)ccc3n2)cc(OC)c1OC | 5.8 nM | 5.2 nM | 9.2 nM | inhibition (Bos taurus [1]): Active; inhibition (Bos taurus [2]): 91%; Activity (HUVEC [10]): Non-toxic; Activity (HUVEC [11]): Dose-dependent effect; IC50 [3]: 1500 nM; inhibition (Bos taurus [4]): Dose-dependent effect; inhibition (Bos taurus [5]): 97%

Row | Compound | IC50 (KB) | IC50 (MKN-45) | IC50 (HT-29) | IC50 [6] | IC50 [8] | IC50 [9] | also measured
13 | COc1cc2c(c(OC)c1OC)-c1ccc(OC)c(=O)cc1[C@@H](NC(C)=O)CC2 [COLCHICINE] | – | 19.2 nM | 16.2 nM | – | – | – | –
